From ChEMBL document CHEMBL4316620, “Dihydropyrrolones as bacterial quorum sensing inhibitors” (Bioorg Med Chem Lett, 2019)
Calls of active or inactive are those of the source. The calls are words filed in the database; no cut-off is given here.

Test system: not listed separately
Experiment: Inhibition of quorum sensing system in Pseudomonas aeruginosa MH602 PlasB::gfp at 31.25 uM incubated for 15 hrs by GFP reporter gene assay
Settings: not given
Procedure, shortened: (§1)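 Reporter strain P. aeruginosa PlasB::gfp (PAMH602) makes its own AHL; lasB promoter drives GFP-ASV. Cultures incubated with compound over 250–31.25 µM at 37 °C for 15 h, then GFP fluorescence read at 535 nm. QSI expressed as % relative to untreated PAMH602 negative control. Furanone positive control.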

inhibition [%] | SMILES
12.6 | C=C1C(c2ccc(Br)cc2)=CC(=O)N1c1cccc(Br)c1
39.5 | C=C1NC(=O)C=C1c1cccc(F)c1
27.1 | O=C1C=C(c2ccc(F)cc2)CN1
15.2 | C=C1C(c2ccc(Br)cc2)=CC(=O)N1c1ccc(C)cc1
36.5 | C=C1NC(=O)C=C1c1ccc(C)cc1
39.7 | C=C1C(c2ccccc2F)=CC(=O)N1c1ccc(Br)cc1
22.6 | O=C1C=C(c2ccc(Cl)cc2)CN1
22.4 | O=C1C=C(c2cccc(F)c2)CN1
33.7 | C=C1NC(=O)C(C)=C1c1ccc(Br)cc1
34.1 | C=C1C(c2ccc(Br)cc2)=CC(=O)N1c1csc2ccccc12
35.4 | C=C1NC(=O)C=C1c1cccc(C(F)(F)F)c1
51.3 | C=C1NC(=O)C=C1c1ccc([N+](=O)[O-])cc1
5.8 | C=C1C(c2ccc(Br)cc2)=CC(=O)N1c1cccc(F)c1
46.4 | C=C1C(c2ccccc2F)=CC(=O)N1c1ccccc1
33.3 | C=C1NC(=O)C=C1c1ccc(Cl)cc1

Test system: Pseudomonas aeruginosa
Experiment: Inhibition of biofilm formation in Pseudomonas aeruginosa PAO1 at 250 uM incubated for 6 hrs by crystal violet staining based method
Assay type: functional
Settings: not given
Procedure, shortened: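 P. aeruginosa PA01 biofilm. Cultures grown with or without test compound for 6 h. Biofilm biomass quantified by crystal violet staining (OD550). % inhibition calculated relative to DMSO control.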

SMILES | inhibition
O=C1C=C(c2ccc(F)cc2)CN1 | inactive

Same assay, conditions: PAO1, 6 h

SMILES | inhibition at 250 µM [%]
C=C1C(c2ccc(Br)cc2)=CC(=O)N1c1cccc(Br)c1 | 47.1
C=C1NC(=O)C=C1c1cccc(F)c1 | 55.2
C=C1C(c2ccc(Br)cc2)=CC(=O)N1c1ccc(C)cc1 | 16.3
C=C1C(c2ccccc2F)=CC(=O)N1c1ccc(Br)cc1 | 49.2
O=C1C=C(c2ccc(Cl)cc2)CN1 | 9.6
O=C1C=C(c2cccc(F)c2)CN1 | 21.4
C=C1C(c2ccc(Br)cc2)=CC(=O)N1c1csc2ccccc12 | 13.2
C=C1NC(=O)C=C1c1cccc(C(F)(F)F)c1 | 50.3
C=C1NC(=O)C=C1c1ccc([N+](=O)[O-])cc1 | 57.2
C=C1C(c2ccc(Br)cc2)=CC(=O)N1c1cccc(F)c1 | 29.3
C=C1C(c2ccccc2F)=CC(=O)N1c1ccccc1 | 38.2
C=C1NC(=O)C=C1c1ccc(Cl)cc1 | 60.9

Test system: not listed separately
Experiment: Inhibition of quorum sensing system in Pseudomonas aeruginosa MH602 PlasB::gfp at 125 uM incubated for 15 hrs by GFP reporter gene assay
Settings: not given
Procedure, shortened: as §1

inhibition [%] | SMILES
60.3 | C=C1C(c2ccc(Br)cc2)=CC(=O)N1c1cccc(Br)c1
66.5 | C=C1NC(=O)C=C1c1cccc(F)c1
40.2 | O=C1C=C(c2ccc(F)cc2)CN1
52.6 | C=C1C(c2ccc(Br)cc2)=CC(=O)N1c1ccc(C)cc1
78.7 | C=C1NC(=O)C=C1c1ccc(C)cc1
54.9 | C=C1C(c2ccccc2F)=CC(=O)N1c1ccc(Br)cc1
42.7 | O=C1C=C(c2ccc(Cl)cc2)CN1
45.5 | O=C1C=C(c2cccc(F)c2)CN1
45.2 | C=C1NC(=O)C(C)=C1c1ccc(Br)cc1
55.6 | C=C1C(c2ccc(Br)cc2)=CC(=O)N1c1csc2ccccc12
67.9 | C=C1NC(=O)C=C1c1cccc(C(F)(F)F)c1
69.9 | C=C1NC(=O)C=C1c1ccc([N+](=O)[O-])cc1
49.1 | C=C1C(c2ccc(Br)cc2)=CC(=O)N1c1cccc(F)c1
60.9 | C=C1C(c2ccccc2F)=CC(=O)N1c1ccccc1
64.6 | C=C1NC(=O)C=C1c1ccc(Cl)cc1

Test system: not listed separately
Experiment: Inhibition of quorum sensing system in Pseudomonas aeruginosa MH602 PlasB::gfp at 250 uM incubated for 15 hrs by GFP reporter gene assay
Settings: not given
Procedure, shortened: as §1

inhibition [%] | SMILES
73.2 | C=C1C(c2ccc(Br)cc2)=CC(=O)N1c1cccc(Br)c1
72.8 | C=C1NC(=O)C=C1c1cccc(F)c1
63 | O=C1C=C(c2ccc(F)cc2)CN1
61.6 | C=C1C(c2ccc(Br)cc2)=CC(=O)N1c1ccc(C)cc1
80.5 | C=C1NC(=O)C=C1c1ccc(C)cc1
60.7 | C=C1C(c2ccccc2F)=CC(=O)N1c1ccc(Br)cc1
61.5 | O=C1C=C(c2ccc(Cl)cc2)CN1
67.2 | O=C1C=C(c2cccc(F)c2)CN1
59.6 | C=C1NC(=O)C(C)=C1c1ccc(Br)cc1
67.4 | C=C1C(c2ccc(Br)cc2)=CC(=O)N1c1csc2ccccc12
74.4 | C=C1NC(=O)C=C1c1cccc(C(F)(F)F)c1
80.9 | C=C1NC(=O)C=C1c1ccc([N+](=O)[O-])cc1
50.9 | C=C1C(c2ccc(Br)cc2)=CC(=O)N1c1cccc(F)c1
63.7 | C=C1C(c2ccccc2F)=CC(=O)N1c1ccccc1
73.8 | C=C1NC(=O)C=C1c1ccc(Cl)cc1

Test system: Pseudomonas aeruginosa
Experiment: Toxicity in Pseudomonas aeruginosa MH602 PlasB::gfp assessed as inhibition of bacterial growth at 62.5 uM incubated for 15 hrs by spectrophotometry
Assay type: organism-based
Settings: MH602, 15 h, read-out: GI

SMILES | inhibition at 62.5 µM [%]
C=C1C(c2ccc(Br)cc2)=CC(=O)N1c1cccc(Br)c1 | ≤ 15
C=C1NC(=O)C=C1c1cccc(F)c1 | ≤ 15
O=C1C=C(c2ccc(F)cc2)CN1 | ≤ 15
C=C1C(c2ccc(Br)cc2)=CC(=O)N1c1ccc(C)cc1 | ≤ 15
C=C1NC(=O)C=C1c1ccc(C)cc1 | ≤ 15
C=C1C(c2ccccc2F)=CC(=O)N1c1ccc(Br)cc1 | ≤ 15
O=C1C=C(c2ccc(Cl)cc2)CN1 | ≤ 15
O=C1C=C(c2cccc(F)c2)CN1 | ≤ 15
C=C1NC(=O)C(C)=C1c1ccc(Br)cc1 | ≤ 15
C=C1C(c2ccc(Br)cc2)=CC(=O)N1c1csc2ccccc12 | ≤ 15
C=C1NC(=O)C=C1c1cccc(C(F)(F)F)c1 | ≤ 15
C=C1NC(=O)C=C1c1ccc([N+](=O)[O-])cc1 | ≤ 15
C=C1C(c2ccc(Br)cc2)=CC(=O)N1c1cccc(F)c1 | ≤ 15
C=C1C(c2ccccc2F)=CC(=O)N1c1ccccc1 | ≤ 15
C=C1NC(=O)C=C1c1ccc(Cl)cc1 | ≤ 15

Test system: Pseudomonas aeruginosa
Experiment: Toxicity in Pseudomonas aeruginosa MH602 PlasB::gfp assessed as inhibition of bacterial growth at 31.25 uM incubated for 15 hrs by spectrophotometry
Assay type: organism-based
Settings: MH602, 15 h, read-out: GI

SMILES | inhibition at 31.25 µM [%]
C=C1C(c2ccc(Br)cc2)=CC(=O)N1c1cccc(Br)c1 | ≤ 15
C=C1NC(=O)C=C1c1cccc(F)c1 | ≤ 15
O=C1C=C(c2ccc(F)cc2)CN1 | ≤ 15
C=C1C(c2ccc(Br)cc2)=CC(=O)N1c1ccc(C)cc1 | ≤ 15
C=C1NC(=O)C=C1c1ccc(C)cc1 | ≤ 15
C=C1C(c2ccccc2F)=CC(=O)N1c1ccc(Br)cc1 | ≤ 15
O=C1C=C(c2ccc(Cl)cc2)CN1 | ≤ 15
O=C1C=C(c2cccc(F)c2)CN1 | ≤ 15
C=C1NC(=O)C(C)=C1c1ccc(Br)cc1 | ≤ 15
C=C1C(c2ccc(Br)cc2)=CC(=O)N1c1csc2ccccc12 | ≤ 15
C=C1NC(=O)C=C1c1cccc(C(F)(F)F)c1 | ≤ 15
C=C1NC(=O)C=C1c1ccc([N+](=O)[O-])cc1 | ≤ 15
C=C1C(c2ccc(Br)cc2)=CC(=O)N1c1cccc(F)c1 | ≤ 15
C=C1C(c2ccccc2F)=CC(=O)N1c1ccccc1 | ≤ 15
C=C1NC(=O)C=C1c1ccc(Cl)cc1 | ≤ 15

Test system: not listed separately
Experiment: Inhibition of quorum sensing system in Pseudomonas aeruginosa MH602 PlasB::gfp at 62.5 uM incubated for 15 hrs by GFP reporter gene assay
Settings: not given
Procedure, shortened: as §1

inhibition [%] | SMILES
37.7 | C=C1C(c2ccc(Br)cc2)=CC(=O)N1c1cccc(Br)c1
52.9 | C=C1NC(=O)C=C1c1cccc(F)c1
28.7 | O=C1C=C(c2ccc(F)cc2)CN1
42.7 | C=C1C(c2ccc(Br)cc2)=CC(=O)N1c1ccc(C)cc1
72.3 | C=C1NC(=O)C=C1c1ccc(C)cc1
48.4 | C=C1C(c2ccccc2F)=CC(=O)N1c1ccc(Br)cc1
26.4 | O=C1C=C(c2ccc(Cl)cc2)CN1
24 | O=C1C=C(c2cccc(F)c2)CN1
38.1 | C=C1NC(=O)C(C)=C1c1ccc(Br)cc1
42.8 | C=C1C(c2ccc(Br)cc2)=CC(=O)N1c1csc2ccccc12
57.1 | C=C1NC(=O)C=C1c1cccc(C(F)(F)F)c1
63.5 | C=C1NC(=O)C=C1c1ccc([N+](=O)[O-])cc1
47.7 | C=C1C(c2ccc(Br)cc2)=CC(=O)N1c1cccc(F)c1
56.9 | C=C1C(c2ccccc2F)=CC(=O)N1c1ccccc1
49.4 | C=C1NC(=O)C=C1c1ccc(Cl)cc1

Test system: Pseudomonas aeruginosa
Experiment: Toxicity in Pseudomonas aeruginosa MH602 PlasB::gfp assessed as inhibition of bacterial growth at 250 uM incubated for 15 hrs by spectrophotometry
Assay type: organism-based
Settings: MH602, 15 h, read-out: GI

SMILES | inhibition at 250 µM [%]
C=C1C(c2ccc(Br)cc2)=CC(=O)N1c1cccc(Br)c1 | ≤ 15
C=C1NC(=O)C=C1c1cccc(F)c1 | ≤ 15
O=C1C=C(c2ccc(F)cc2)CN1 | ≤ 15
C=C1C(c2ccc(Br)cc2)=CC(=O)N1c1ccc(C)cc1 | 15 to 30
C=C1NC(=O)C=C1c1ccc(C)cc1 | ≤ 15
C=C1C(c2ccccc2F)=CC(=O)N1c1ccc(Br)cc1 | ≤ 15
O=C1C=C(c2ccc(Cl)cc2)CN1 | ≤ 15
O=C1C=C(c2cccc(F)c2)CN1 | ≤ 15
C=C1NC(=O)C(C)=C1c1ccc(Br)cc1 | ≤ 15
C=C1C(c2ccc(Br)cc2)=CC(=O)N1c1csc2ccccc12 | 15 to 30
C=C1NC(=O)C=C1c1cccc(C(F)(F)F)c1 | ≤ 15
C=C1NC(=O)C=C1c1ccc([N+](=O)[O-])cc1 | 15 to 30
C=C1C(c2ccc(Br)cc2)=CC(=O)N1c1cccc(F)c1 | ≤ 15
C=C1C(c2ccccc2F)=CC(=O)N1c1ccccc1 | ≤ 15
C=C1NC(=O)C=C1c1ccc(Cl)cc1 | ≤ 15

Test system: Pseudomonas aeruginosa
Experiment: Toxicity in Pseudomonas aeruginosa MH602 PlasB::gfp assessed as inhibition of bacterial growth at 125 uM incubated for 15 hrs by spectrophotometry
Assay type: organism-based
Settings: MH602, 15 h, read-out: GI

SMILES | inhibition at 125 µM [%]
C=C1C(c2ccc(Br)cc2)=CC(=O)N1c1cccc(Br)c1 | ≤ 15
C=C1NC(=O)C=C1c1cccc(F)c1 | ≤ 15
O=C1C=C(c2ccc(F)cc2)CN1 | ≤ 15
C=C1C(c2ccc(Br)cc2)=CC(=O)N1c1ccc(C)cc1 | ≤ 15
C=C1NC(=O)C=C1c1ccc(C)cc1 | ≤ 15
C=C1C(c2ccccc2F)=CC(=O)N1c1ccc(Br)cc1 | ≤ 15
O=C1C=C(c2ccc(Cl)cc2)CN1 | ≤ 15
O=C1C=C(c2cccc(F)c2)CN1 | ≤ 15
C=C1NC(=O)C(C)=C1c1ccc(Br)cc1 | ≤ 15
C=C1C(c2ccc(Br)cc2)=CC(=O)N1c1csc2ccccc12 | ≤ 15
C=C1NC(=O)C=C1c1cccc(C(F)(F)F)c1 | ≤ 15
C=C1NC(=O)C=C1c1ccc([N+](=O)[O-])cc1 | ≤ 15
C=C1C(c2ccc(Br)cc2)=CC(=O)N1c1cccc(F)c1 | ≤ 15
C=C1C(c2ccccc2F)=CC(=O)N1c1ccccc1 | ≤ 15
C=C1NC(=O)C=C1c1ccc(Cl)cc1 | ≤ 15
